Calls of active or inactive are those of the source. Where a SMILES comes first, the peptide text is derived from it. [ ]: non-standard residue; d: D form. The star is where a group is joined. Dmt = Cc1cc(O)cc(C)c1C[C@H](N)C(=O)O; Tic = O=C(O)[C@@H]1Cc2ccccc2CN1; NHBn = c1ccc(CN*)cc1; NHPh = c1ccc(N*)cc1
Assays:
[1] = target: Delta-type opioid receptor (Rattus norvegicus, UniProt P33533); experiment: Displacement of [3H]deltorphin2 from delta opioid receptor in Sprague-Dawley rat brain P2 synaptosomal membrane
Chain of Delta-type opioid receptor (Rattus norvegicus, UniProt P33533) (P33533 whole entry): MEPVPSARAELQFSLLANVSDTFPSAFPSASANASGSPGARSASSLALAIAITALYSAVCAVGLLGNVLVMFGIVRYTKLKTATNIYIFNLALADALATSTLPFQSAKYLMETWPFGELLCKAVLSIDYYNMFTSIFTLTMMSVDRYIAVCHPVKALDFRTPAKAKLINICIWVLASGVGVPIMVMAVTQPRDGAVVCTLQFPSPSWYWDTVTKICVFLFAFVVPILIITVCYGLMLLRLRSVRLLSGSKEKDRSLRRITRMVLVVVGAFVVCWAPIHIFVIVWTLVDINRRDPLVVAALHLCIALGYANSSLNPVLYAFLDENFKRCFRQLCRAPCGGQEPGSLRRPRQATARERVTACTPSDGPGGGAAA
Method in brief: (§1)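 Competition binding to Sprague-Dawley rat brain P2 synaptosomal membranes, preincubated to strip endogenous opioids and stored at −80 °C in buffered 20% glycerol. Incubated at equilibrium for 2.5 h at 23 °C. Separated on polyethylenimine-soaked (0.1%) glass-fibre filters washed three times in ice-cold buffered BSA. Duplicates at five to eight doses, 3–5 independent membrane preparations; Ki by Cheng–Prusoff, mean ± SE.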

[2] = target: Delta-type opioid receptor (Mus musculus, UniProt P32300); experiment: Antagonist activity at delta opioid receptor in mouse vas deferens assessed as effect on deltorphin 2-induced response; format: functional, tissue-based; conditions: read-out: pA2 (converted)
Chain of Delta-type opioid receptor (Mus musculus, UniProt P32300) (P32300 whole entry): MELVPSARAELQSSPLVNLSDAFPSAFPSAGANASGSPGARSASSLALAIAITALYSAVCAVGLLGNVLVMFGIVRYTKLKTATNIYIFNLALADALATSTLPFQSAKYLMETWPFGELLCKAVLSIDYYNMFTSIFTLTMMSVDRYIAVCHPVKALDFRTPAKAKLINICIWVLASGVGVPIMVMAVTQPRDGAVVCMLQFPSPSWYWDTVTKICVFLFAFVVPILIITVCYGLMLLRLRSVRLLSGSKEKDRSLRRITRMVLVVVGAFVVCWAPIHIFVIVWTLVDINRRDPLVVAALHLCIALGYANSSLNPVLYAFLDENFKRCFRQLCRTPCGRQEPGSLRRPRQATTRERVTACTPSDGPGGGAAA
Method in brief: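 Single mouse vas deferens suspended in an organ bath in balanced physiological salt buffer, pH 7.5. Agonism measured as inhibition of electrically evoked contraction, with IC50 taken from dose-response curves; DPDPE was the internal standard. Antagonism tested against deltorphin II and given as pA2 (Schild plot / Kosterlitz and Watt method). Values are mean ± SE of separate tissue assays.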

[3] = target: Mu-type opioid receptor (Rattus norvegicus, UniProt P33535); experiment: Displacement of [3H]DAMGO from mu opioid receptor in Sprague-Dawley rat brain P2 synaptosomal membrane; method in brief: as §1
Chain of Mu-type opioid receptor (P33535 whole entry): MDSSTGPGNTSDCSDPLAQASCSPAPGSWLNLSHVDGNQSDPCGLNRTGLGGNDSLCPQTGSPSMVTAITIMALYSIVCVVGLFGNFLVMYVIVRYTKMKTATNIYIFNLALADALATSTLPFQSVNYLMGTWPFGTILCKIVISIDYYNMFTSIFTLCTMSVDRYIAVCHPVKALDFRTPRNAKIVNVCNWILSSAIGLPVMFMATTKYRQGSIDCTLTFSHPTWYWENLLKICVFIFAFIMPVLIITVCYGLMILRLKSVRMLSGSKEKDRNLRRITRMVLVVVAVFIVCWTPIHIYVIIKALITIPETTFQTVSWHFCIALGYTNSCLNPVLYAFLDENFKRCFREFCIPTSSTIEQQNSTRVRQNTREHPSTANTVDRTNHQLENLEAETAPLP

[4] = organism: Rattus norvegicus; experiment: Selectivity ratio of Ki for mu opioid receptor in Sprague-Dawley rat brain to Ki for delta opioid receptor in Sprague-Dawley rat brain
[5] = system: Mus musculus; experiment: Toxicity in icv dosed Swiss-Webster mouse assessed as induction of convulsion; format: organism-based; conditions: in vivo, icv_or_intrathecal
[6] = system: Mus musculus; experiment: Antinociceptive activity in Swiss-Webster mouse at 10 ug, icv after 10 mins by hot plate test in presence of naltrindole; format: functional, organism-based
Method in brief: (§2)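 Mice given sc naltrindole (3 mg/kg) or naloxone (10 mg/kg), then 20 min later 10 µg/mouse icv in 5 μL saline. Nociception measured by hot-plate (55 °C, latency to jump/lick/paw-shake, 30 s cut-off, every 10 min) or tail-flick.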

[7] = system: Mus musculus; experiment: Antinociceptive activity in Swiss-Webster mouse at 10 ug, icv by tail flick test in presence of naloxone; format: functional, organism-based; method in brief: as §2
[8] = system: Brain; experiment: Stability in Swiss mouse brain after 2 hrs; format: ADME, tissue-based
[9] = system: Mus musculus; experiment: Toxicity in Swiss-Webster mouse assessed as induction of agitated behavior at 10 ug, icv; format: organism-based; conditions: in vivo, icv_or_intrathecal
[10] = system: Plasma; experiment: Stability in Swiss mouse plasma after 4 hrs; format: ADME, cell-free
[11] = system: Mus musculus; experiment: Analgesic activity in icv dosed Swiss-Webster mouse by tail flick test; format: functional, organism-based
[12] = system: Mus musculus; experiment: Antinociceptive activity in Swiss-Webster mouse at 10 ug, icv by tail flick test in presence of naltrindole; format: functional, organism-based; method in brief: as §2
[13] = system: Mus musculus; experiment: Antinociceptive activity in Swiss-Webster mouse at 10 ug, icv after 10 mins by hot plate test in presence of naloxone; format: functional, organism-based; method in brief: as §2
[14] = system: Mus musculus; experiment: Analgesic activity in icv dosed Swiss-Webster mouse after 10 mins by hot plate test; format: functional, organism-based
Method in brief: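 Male Swiss-Webster mice (20–25 g) given 5 μL of peptide in saline icv at bregma; only mice with a correct needle tract were counted. For hot plate: 55 ± 0.1 °C, start 10 min post-dose, latency to jump, lick or shake hind paw, 30 s cut-off, repeated every 10 min.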

[15] = system: Mus musculus; experiment: Toxicity in Swiss-Webster mouse assessed as induction of sedation at 10 ug, icv; format: organism-based; conditions: in vivo, icv_or_intrathecal

Cc1cc(O)cc(C)c1C[C@H](N)C(=O)N1Cc2ccccc2C[C@H]1C(=O)N[C@H](CC(=O)O)C(=O)Nc1ccccc1
Ki [1]: 0.058 nM
Kb [2]: 2.4 nM
Ki [3]: 7.49 nM
Ratio Ki [4]: 129

Cc1cc(O)cc(C)c1C[C@H](N)C(=O)N1Cc2ccccc2C[C@H]1C(=O)NCC(=O)N(C)c1ccccc1
Ki [1]: 0.143 nM
Kb [2]: 1.58 nM
Ki [3]: 1.75 nM
Ratio Ki [4]: 12

Cc1cc(O)cc(C)c1C[C@H](N)C(=O)N1Cc2ccccc2C[C@H]1C(=O)N[C@@H](CC(=O)O)C(=O)NCc1ccccc1 (H-[Dmt]-[Tic]-Asp-NHBn)
Ki [1]: 0.054 nM
Kb [2]: 2.95 nM
Ki [3]: 309 nM

Cc1cc(O)cc(C)c1C[C@H](N)C(=O)N1Cc2ccccc2C[C@H]1C(=O)N[C@@H](CC(=O)O)C(=O)Nc1ccccc1
Ki [1]: 0.036 nM
Kb [2]: 0.398 nM
Ki [3]: 10.8 nM
Ratio Ki [4]: 300

Cc1cc(O)cc(C)c1C[C@H](N)C(=O)N1Cc2ccccc2C[C@H]1C(=O)N[C@H](CC(=O)O)c1nc2ccccc2n1C
Ki [1]: 0.07 nM
Kb [2]: 0.224 nM
Ki [3]: 11.8 nM
Ratio Ki [4]: 169

Cc1cc(O)cc(C)c1C[C@H](N)C(=O)N1Cc2ccccc2C[C@H]1C(=O)N[C@H](CC(=O)O)C(=O)N(C)c1ccccc1
Ki [1]: 0.084 nM
Kb [2]: 8.71 nM
Ki [3]: 45 nM
Ratio Ki [4]: 536

Cc1cc(O)cc(C)c1C[C@H](N)C(=O)N1Cc2ccccc2C[C@H]1C(=O)N[C@@H](CC(=O)O)c1nc2ccccc2[nH]1
Activity [5]: Toxic
Activity [6]: Active
Activity [7]: inactive
Stability [8]: Stable
Activity [9]: Toxic
Kb [2]: 0.126 nM
Ratio Ki [4]: 122
Stability [10]: Stable
Activity [11]: Dose-dependent effect
Activity [12]: inactive
Activity [13]: Active
Activity [14]: Dose-dependent effect

Cc1cc(O)cc(C)c1C[C@H](N)C(=O)N1Cc2ccccc2C[C@H]1C(=O)NCC(=O)NCc1ccccc1 (H-[Dmt]-[Tic]-Gly-NHBn)
Ratio Ki [4]: 5

Cc1cc(O)cc(C)c1C[C@H](N)C(=O)N1Cc2ccccc2C[C@H]1C(=O)NCC(=O)Nc1ccccc1 (H-[Dmt]-[Tic]-Gly-NHPh)
Ratio Ki [4]: 4

Cc1cc(O)cc(C)c1C[C@H](N)C(=O)N1Cc2ccccc2C[C@H]1C(=O)N[C@H](CC(=O)O)c1nc2ccccc2[nH]1
Ki [1]: 0.067 nM
Ki [3]: 16.1 nM
Ratio Ki [4]: 240

Cc1cc(O)cc(C)c1C[C@H](N)C(=O)N1Cc2ccccc2C[C@H]1C(=O)N[C@@H](CC(=O)O)c1nc2ccccc2n1C
Activity [5]: Toxic
Activity [6]: Active
Activity [7]: inactive
Stability [8]: Stable
Activity [15]: Toxic
Ki [1]: 0.059 nM
Kb [2]: 0.126 nM
Ki [3]: 5.93 nM
Ratio Ki [4]: 101
Stability [10]: Stable
Activity [11]: Dose-dependent effect
Activity [12]: inactive
Activity [13]: Active
Activity [14]: Dose-dependent effect

Cc1cc(O)cc(C)c1C[C@H](N)C(=O)N1Cc2ccccc2C[C@H]1C(=O)N[C@@H](CC(=O)O)C(=O)N(C)c1ccccc1
Ki [1]: 0.186 nM
Kb [2]: 1.78 nM
Ki [3]: 364 nM
Ratio Ki [4]: 1960

— ChEMBL document CHEMBL1156628, “Further studies on lead compounds containing the opioid pharmacophore Dmt-Tic” (J Med Chem, 2008)
